Test results reported in ChEMBL document CHEMBL4257469, “Deciphering the role of hydrophobic and hydrophilic bile acids in angiogenesis using in vitro and in vivo model systems” (Medchemcomm, 2017).
The source made the active and inactive calls. The rule behind the calls is not given here.

Assays:
[1] = species: Danio rerio; test: Toxicity in zebrafish embryo assessed as reduction in embryo survival up to 50 uM; assay type: organism-based; conditions: in vivo
[2] = test system: HUVEC; test: Antiangiogenic activity in HUVEC assessed as inhibition of endothelial tube formation at 25 uM after overnight incubation by inverted microscopic analysis; assay type: functional, cell-based; conditions: Homo sapiens
In short: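 HUVECs at passages 2–5 were seeded at 2 × 10^5 cells per well on a gelled basement membrane matrix, made as Matrigel mixed 1:1 with plain EBM-2. Bile acids were added at 12.5 and 25 μM, with DMSO as vehicle control, and cells were treated overnight. Bright-field images were taken at 10× from five fields per well. Nodes and tube lengths were quantified. Runs were in triplicate; statistics by one-way ANOVA (Dunnett).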

[3] = test system: HUVEC; test: Cytotoxicity against HUVEC assessed as reduction in cell death up to 12.5 uM after 24 hrs by MTT assay; assay type: cell-based; conditions: human
In short: (§1)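 HUVECs (passages 2–5, complete EBM-2) seeded at 5 × 10³ cells/well and left 24 h to adhere. Serum-starved 4 h, then exposed to bile acids (serial dilutions, 100 to 6.25 μM) in complete medium for 24 h. MTT added for 4 h at 37 °C, formazan dissolved in DMSO, absorbance read at 550 nm. Run in triplicate; three independent experiments.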

[4] = test system: HUVEC; test: Cytotoxicity against HUVEC assessed as reduction in cell viability at 6.25 to 100 uM after 24 hrs by MTT assay; assay type: cell-based; conditions: human
In short: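 HUVECs at passages 2–5 were seeded at 5 × 10^3 cells per well in complete EBM-2 and allowed to adhere for 24 h. They were serum-starved 4 h, then given serially diluted bile acids (100 to 6.25 μM) in complete medium for 24 h. MTT was added for 4 h at 37 °C. Formazan was dissolved in DMSO and absorbance read at 550 nm. Three independent experiments.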

[5] = species: Danio rerio; test: Antiangiogenic activity in Tg(fli:eGFP) zebrafish embryo assessed as effect on phynotypic changes at 6.25 to 12.5 uM after 72 hrs post fertilization by fluorescence microscopic analysis; assay type: functional, organism-based
In short: (§2)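 Tg(fli1:eGFP) zebrafish embryos were selected at 48 hpf, 20–25 per well, and exposed to bile acids at 6.25, 12.5 and 25 μM in embryo water from DMSO stocks. Vehicle was 0.1% DMSO. At 72 hpf the solutions were replaced with fresh embryo water. Embryos were anesthetized with tricaine and imaged by stereo and fluorescence microscopy for sub-intestinal vessel sprouting and branching. Two experiments, 50 embryos per group.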

[6] = species: Danio rerio; test: Toxicity in Tg(fli:eGFP) zebrafish embryo assessed as embryo death at 25 uM after 72 hrs post fertilization by fluorescence microscopic analysis; assay type: organism-based; conditions: in vivo
In short: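 Tg(fli1:eGFP) embryos selected at 48 hpf, 20–25 per well, raised at 28.5 °C. Bile acids (DMSO stock, diluted in embryo water) given at 6.25, 12.5 or 25 μM; 0.1% DMSO as vehicle control. Solutions replaced with fresh water at 72 hpf, embryos anaesthetised with tricaine and sub-intestinal vessels imaged by fluorescence. Scored as percentage of embryos; two experiments, 50 embryos/group.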

[7] = species: Danio rerio; test: Pro-angiogenic activity in Tg(fli:eGFP) zebrafish embryo assessed as thickening of vessels at 6.25 uM after 72 hrs post fertilization by fluorescence microscopic analysis; assay type: functional, organism-based; in short: as §2
[8] = species: Danio rerio; test: Antiangiogenic activity in Tg(fli:eGFP) zebrafish embryo assessed as abnormality in vasculature in developing embryos at 25 uM after 72 hrs post fertilization by fluorescence microscopic analysis; assay type: functional, organism-based; conditions: 12.5 uM, in the assay text read “12.5 uM” for “25 uM”; in short: as §2
[9] = species: Danio rerio; test: Antiangiogenic activity in Tg(fli:eGFP) zebrafish embryo assessed as vascular modification by measuring formation of irregular pattern of branches at 12.5 uM after 72 hrs post fertilization by fluorescence microscopic analysis; assay type: functional, organism-based; in short: as §2
[10] = species: Danio rerio; test: Pro-angiogenic activity in Tg(fli:eGFP) zebrafish embryo assessed as sprouting of vessels at 6.25 uM after 72 hrs post fertilization by fluorescence microscopic analysis; assay type: functional, organism-based; in short: as §2
[11] = test system: HUVEC; test: Cytotoxicity against HUVEC assessed as cell death at 100 uM after 24 hrs by MTT assay relative to control; assay type: cell-based; conditions: human; in short: as §1
[12] = test system: HUVEC; test: Antimigratory activity in HUVEC assessed as reduction in wound healing at 12.5 uM after 18 to 24 hrs by phase contrast microscopic analysis; assay type: functional, cell-based; conditions: Homo sapiens
In short: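 HUVECs grown to a confluent monolayer in 12-well plates and serum-deprived overnight. Scratched with a p200 tip, washed with DPBS, then given complete EBM-2 with 12.5 μM bile acid or DMSO vehicle. Imaged from a marked reference point at 0 h and after 18–24 h (phase contrast, 10×); percentage of migrated cells versus control. Triplicate; Dunnett's test.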

[13] = test system: HUVEC; test: Antiangiogenic activity in HUVEC assessed as induction of irregular stress fiber formation at 12.5 uM after overnight incubation by FITC-conjugated phalloidin staining based confocal microscopic analysis; assay type: functional, cell-based; conditions: Homo sapiens
In short: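 HUVECs grown to 70% confluency on coverslips and treated with bile acids overnight. Fixed in 4% paraformaldehyde for 5 min and blocked with 1% BSA/0.1% Triton X-100 for 2 h. Stained with anti-VE-cadherin (1:200, 4 °C overnight) plus Alexa-488 secondary, FITC-phalloidin (1:100) for F-actin, and DAPI. Confocal imaging; repeated twice.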

[14] = test system: HUVEC; test: Cytotoxicity against HUVEC assessed as cell death after 24 hrs by MTT assay relative to control; conditions: human
[15] = test system: HUVEC; test: Antiangiogenic activity in HUVEC assessed as inhibition of endothelial tube formation at 12.5 to 25 uM after overnight incubation by inverted microscopic analysis; assay type: functional, cell-based; conditions: Homo sapiens
In short: (§3)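 Wells coated with Matigel:plain EBM-2 (1:1). HUVECs added at 2 × 10⁵ cells/well with bile acid (12.5 or 25 μM) or vehicle and left overnight. Bright-field images at 10× from five fields per well; nodes and tube lengths counted. Triplicate, three independent experiments; one-way ANOVA with Dunnett's test.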

[16] = test system: HUVEC; test: Decrease in VEGFR2 m-RNA expression in HUVEC at 12.5 uM after 12 to 24 hrs by RT-qPCR analysis relative to control; assay type: functional, Homo sapiens
In short: (§4)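 HUVECs treated with 12.5 μM bile acid or DMSO for 12 and 24 h. Total RNA extracted and 1 μg reverse-transcribed. SYBR-green qPCR for VEGFR1/VEGFR2: 95 °C 10 min, then 40 cycles of 95 °C 5 s / 60 °C 30 s. ΔΔCT normalised to GAPDH and expressed as fold change over control; repeated twice.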

[17] = test system: HUVEC; test: Cytotoxicity against HUVEC assessed as reduction in cell viability at >25 uM after 24 hrs by MTT assay; assay type: cell-based; conditions: human; in short: as §1
[18] = test system: HUVEC; test: Antiangiogenic activity in HUVEC assessed as decrease in tube length at 12.5 uM after overnight incubation by inverted microscopic analysis; assay type: functional, cell-based; conditions: Homo sapiens; in short: as §3
[19] = species: Danio rerio; test: Toxicity in zebrafish embryo assessed as reduction in embryo survival at 3.25 uM; assay type: organism-based; conditions: in vivo
[20] = test system: HUVEC; test: Decrease in VEGFR1 m-RNA expression in HUVEC at 12.5 uM after 12 to 24 hrs by RT-qPCR analysis relative to control; assay type: functional, Homo sapiens; in short: as §4
[21] = test system: HUVEC; test: Antiangiogenic activity in HUVEC assessed as decrease in number of nodes at 12.5 uM after overnight incubation by inverted microscopic analysis; assay type: functional, cell-based; conditions: Homo sapiens; in short: as §3
[22] = species: Danio rerio; test: Toxicity in Tg(fli:eGFP) zebrafish embryo assessed as embryo death at 3 uM after 72 hrs post fertilization by fluorescence microscopic analysis; assay type: organism-based; conditions: in vivo

C[C@H](CCC(=O)O)[C@H]1CC[C@H]2[C@@H]3[C@H](O)C[C@@H]4C[C@H](O)CC[C@]4(C)[C@H]3C[C@H](O)[C@]12C [CHOLIC ACID]
Activity [1]: Non-Toxic | Activity [2]: Active | Activity [3]: Non-Toxic | Activity [4]: Non-Toxic | Activity [5]: inactive

C[C@H](CCC(=O)O)[C@H]1CC[C@H]2[C@@H]3CC[C@@H]4C[C@H](O)CC[C@]4(C)[C@H]3C[C@H](O)[C@]12C [DEOXYCHOLIC ACID]
Activity [1]: Non-Toxic | Activity [6]: Toxic | Activity [2]: Active | Activity [3]: Non-Toxic | Activity [7]: Active | Activity [8]: Active | Activity [4]: Non-Toxic | Activity [9]: Active | Activity [10]: Active

C[C@H](CCC(=O)O)[C@H]1CC[C@H]2[C@@H]3CC[C@@H]4C[C@H](O)CC[C@]4(C)[C@H]3CC[C@]12C [LITHOCHOLIC ACID]
Activity [11]: 75% | Activity [12]: Active | Activity [13]: Active | Activity [14]: Toxic | Activity [15]: Active | fold change (FC) [16]: 2 | Activity [17]: Toxic | Activity [18]: Active | Activity [3]: Non-Toxic | Activity [19]: Toxic | fold change (FC) [20]: 2 | Activity [21]: Active | Activity [22]: Toxic
